Paper PMC3887510 (Journal of the American Chemical Society, 2013)
Entries after “also recorded” stand apart in the source; their conditions may differ.

How the values were obtained:
[1] = tested on: constitutively active AgrC-I receptor mutant; settings: cited from earlier work
[2] = tested on: chimeric AgrC-III-IV receptor; assay: AgrC-III agonism assay; assay type: cell-based, Staphylococcus aureus; settings: S. aureus RN9532 reporter strain
How it was run: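 Uses an agr-null group-I strain carrying a P3-blaZ reporter plasmid. The chimeric receptor joins the group-III AgrC N-terminal sensor domain to the group-IV AgrC C-terminal histidine kinase domain, followed by the agrA coding sequence. Test peptides were serially diluted from stock to give dose-response data. β-lactamase activity was the read-out (modified literature assay), and EC50 was calculated from the curves.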

[3] = biological target: T1, AgrC-III (Staphylococcus aureus, UniProt O33590); settings: read-out: AgrC-III antagonism IC50 value (CI); S. aureus AH1747 group-III P3-gfp reporter; CI = 95% confidence interval; cited from earlier work
[4] = biological target: T1, AgrC-III; settings: cited from earlier work
[5] = biological target: T1, AgrC-III; assay: AgrC-III antagonism assay; assay type: cell-based; settings: ratio of IC50 values vs AIP-III D4A

| Substance | mode of action on constitutively active AgrC-I receptor mutant [1] | AgrC-III agonistic activity in words [2] | IC50 [3] [nM] | AgrC-III agonism EC50 value relative to AIP-III ([2]; Figure S-2) | fold less active as AgrC-III inhibitor relative to AIP-I D5A [4] [fold] | fold weaker / reduced AgrC-III inhibitory activity relative to AIP-III D4A [5] [fold] |
| --- | --- | --- | --- | --- | --- | --- |
| G-V-N-A-(C-S-S-L-F) [AIP-II] | inverse agonist | inactivity | 0.532 | – | – | – |
| I-N-(C-A-F-L-L) [AIP-III D4A] | – | – | 0.0506 | – | – | – |
| I-N-(C-D-F-L-L) [AIP-III] | neutral antagonists | – | – | – | – | – |
| I-N-(C-D-F-L-dL) [AIP-III D-L7] | – | agonistic activity; also recorded: able to activate AgrC-III (with analogous activity as AIP-III | – | comparable to AIP-III | – | – |
| Y-S-T-(C-D-F-I-M) [AIP-I] | – | inactivity | 0.522 | – | 10 | 10 |
| Y-S-T-(C-Y-F-I-M) [AIP-IV] | neutral antagonists | inactivity | 0.46 | – | – | – |
